Measurements published in ChEMBL document CHEMBL4261545, “Extraction of antioxidant and antiproliferative ingredients from fruits of Rubus chingii Hu by active tracking guidance” (Medchemcomm, 2017).
Converted amounts (≈) assume the structure as drawn. The source made the active and inactive calls. The rule behind the calls is not given here.

Legend:
MCF7 [1] = test: Cytotoxicity against human MCF7 cells after 24 hrs by MTT assay; format: functional, cell-based
Summary of the method: (§1)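 Cells grown in DMEM with 10% heat-inactivated FBS, penicillin and streptomycin at 37 °C, 5% CO2. Seeded 5×10^4 cells per well and treated 24 h after seeding. Samples dissolved in DMSO and diluted in medium, final DMSO under 0.1% (v/v). After 24 h exposure, MTT (0.5 mg mL-1) was added for 4 h at 37 °C and absorbance read at 490 nm. Inhibition % = (1 − ODsample/ODcontrol)×100, run in triplicate.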

Bel-7402 [2] = test: Cytotoxicity against human Bel7402 cells after 24 hrs by MTT assay; format: functional, cell-based; summary of the method: as §1
A549 [3] = test: Cytotoxicity against human A549 cells after 24 hrs by MTT assay; format: functional, cell-based; summary of the method: as §1
HepG2 [4] = test: Cytotoxicity against human HepG2 cells after 24 hrs by MTT assay; format: functional, cell-based; summary of the method: as §1
Bel-7402 [5] = test: Cytotoxicity against human Bel7402 cells assessed as inhibition of cell proliferation at 100 ug/ml after 24 hrs by MTT assay relative to control; format: functional; conditions: for inhibition at 100 µg/mL: Bel-7402, 24 h; summary of the method: as §1
HepG2 [6] = test: Cytotoxicity against human HepG2 cells assessed as inhibition of cell proliferation at 100 ug/ml after 24 hrs by MTT assay relative to control; format: functional
Summary of the method: (§2)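 Cells (from the CAS cell bank) were grown in DMEM with 10% heat-inactivated FBS, penicillin and streptomycin at 37 °C under 5% CO2. They were seeded at 5×10^4 cells/well and treated 24 h later. Samples were dissolved in DMSO and diluted in medium (final DMSO <0.1%) for 24 h. MTT (0.5 mg/mL) was added for 4 h at 37 °C and A490 read. Inhibition = (1 − OD sample/OD control)×100, in triplicate.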

A549 [7] = test: Cytotoxicity against human A549 cells assessed as inhibition of cell proliferation at 100 ug/ml after 24 hrs by MTT assay relative to control; format: functional; summary of the method: as §2
MCF7 [8] = test: Cytotoxicity against human MCF7 cells assessed as inhibition of cell proliferation at 100 ug/ml after 24 hrs by MTT assay relative to control; format: functional; summary of the method: as §2
MCF7 [9] = test: Induction of morphological changes in human MCF7 cells after 24 hrs by phase contrast microscopic method; format: functional, cell-based
Summary of the method: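 MCF-7 cells were kept in DMEM with 10% heat-inactivated FBS at 37 °C, 5% CO2, exposed to compound for 24 h, then examined for morphological changes by phase-contrast microscopy.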

Structure (SMILES)	Activity (MCF7 [1])	Activity (Bel-7402 [2])	Activity (A549 [3])	Activity (HepG2 [4])	inhibition (Bel-7402 [5])	inhibition (HepG2 [6])	inhibition (A549 [7])	inhibition (MCF7 [8])	inhibition at 100 µg/mL (Bel-7402 [5]) [%]	IC50 (MCF7 [1]; MCF7, 24 h) [µg/mL]	IC50 (Bel-7402 [2]; Bel-7402, 24 h) [µg/mL]	inhibition at 100 µg/mL (HepG2 [6]; HepG2, 24 h) [%]	IC50 (A549 [3]; A549, 24 h) [µg/mL]	IC50 (HepG2 [4]; HepG2, 24 h) [µg/mL]	inhibition at 100 µg/mL (A549 [7]; A549, 24 h) [%]	inhibition at 100 µg/mL (MCF7 [8]; MCF7, 24 h) [%]	Activity (MCF7 [9])
CC[C@H](CC[C@@H](C)[C@H]1CC[C@H]2[C@@H]3CC=C4C[C@@H](O[C@@H]5O[C@H](CO)[C@@H](O)[C@H](O)[C@H]5O)CC[C@]4(C)[C@H]3CC[C@]12C)C(C)C	Dose-dependent effect	Dose-dependent effect	Dose-dependent effect	Dose-dependent effect	–	–	–	–	–	–	–	–	–	–	–	–	–
C[C@@]12CCC[C@@](C)(C(=O)O)[C@H]1CC[C@@]13C[C@@H](CC[C@H]12)[C@](O)(CO)C3	Dose-dependent effect	Dose-dependent effect	Dose-dependent effect	Dose-dependent effect	–	–	–	–	–	–	–	–	–	–	–	–	–
O=c1[nH]cc(F)c(=O)[nH]1	–	–	–	–	Active	Active	Active	Active	–	–	–	–	–	–	–	–	–
CC1(C)CC[C@]2(C(=O)O)CC[C@]3(C)C(=CC[C@@H]4[C@@]5(C)CC[C@H](O)C(C)(C)[C@@H]5CC[C@]43C)[C@@H]2C1 [OLEANOLIC_ACID]	Dose-dependent effect	Dose-dependent effect	Dose-dependent effect	Dose-dependent effect	–	–	–	–	55.2	–	–	–	–	–	–	–	–
C[C@@H]1CC[C@]2(C(=O)O)CC[C@]3(C)C(=CC[C@@H]4[C@@]5(C)C[C@@H](O)[C@H](O)C(C)(C)[C@@H]5CC[C@]43C)[C@@H]2[C@]1(C)O [TOMENTIC ACID]	Dose-dependent effect	Dose-dependent effect	Dose-dependent effect	Dose-dependent effect	–	–	–	–	80.2	24.2 (≈ 49.6 µM)	54.2 (≈ 111 µM)	82.8	62.4 (≈ 128 µM)	40.6 (≈ 83 µM)	72.4	91.8	Active
